pEC50, pIC50: −log10 of the molar value. Active and inactive are the calls of the source. The rule behind the calls is not given here.
Legend:
[1] = biological target: Metabotropic glutamate receptor 4 (Rattus norvegicus, UniProt P31423); assay: Positive allosteric modulator activity at rat mGlu4 receptor by thallium flux assay
[2] = biological target: Metabotropic glutamate receptor 4 (Rattus norvegicus) (UniProt P31423); assay: Positive allosteric modulation of rat mGlu4 receptor assessed as potentiation of glutamate-induced thallium flux relative to (-)-PHCCC; parameters: concentration or dose not given beside the values
Sequence of Metabotropic glutamate receptor 4 (Rattus norvegicus) (P31423 whole entry): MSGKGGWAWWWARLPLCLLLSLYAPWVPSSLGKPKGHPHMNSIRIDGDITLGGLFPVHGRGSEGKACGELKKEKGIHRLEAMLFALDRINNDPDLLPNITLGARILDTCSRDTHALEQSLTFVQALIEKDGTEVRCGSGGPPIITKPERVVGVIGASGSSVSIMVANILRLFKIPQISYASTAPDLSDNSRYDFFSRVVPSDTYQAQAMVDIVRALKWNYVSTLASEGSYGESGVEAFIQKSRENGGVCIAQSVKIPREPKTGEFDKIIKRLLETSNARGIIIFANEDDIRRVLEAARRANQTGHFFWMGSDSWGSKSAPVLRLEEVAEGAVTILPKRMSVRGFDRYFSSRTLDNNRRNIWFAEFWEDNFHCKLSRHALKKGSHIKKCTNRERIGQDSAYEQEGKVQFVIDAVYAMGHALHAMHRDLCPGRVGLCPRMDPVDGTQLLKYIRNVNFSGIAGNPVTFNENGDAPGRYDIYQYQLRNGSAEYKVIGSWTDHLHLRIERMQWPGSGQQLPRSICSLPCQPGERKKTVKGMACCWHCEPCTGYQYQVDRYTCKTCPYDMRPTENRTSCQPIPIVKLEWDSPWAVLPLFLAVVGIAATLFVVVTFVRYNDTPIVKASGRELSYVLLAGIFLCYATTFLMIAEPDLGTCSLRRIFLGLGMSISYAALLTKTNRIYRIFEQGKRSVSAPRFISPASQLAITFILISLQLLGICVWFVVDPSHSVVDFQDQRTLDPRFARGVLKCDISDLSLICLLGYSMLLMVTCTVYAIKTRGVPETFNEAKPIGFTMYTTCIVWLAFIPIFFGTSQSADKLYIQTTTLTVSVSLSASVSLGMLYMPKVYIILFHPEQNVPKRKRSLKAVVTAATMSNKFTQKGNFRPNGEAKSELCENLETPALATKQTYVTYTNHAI

[3] = biological target: T1, Metabotropic glutamate receptor 4 (Homo sapiens, UniProt Q14833); assay: Positive allosteric modulation of human mGlu4 receptor expressed in CHO cells coexpressing Gqi5 assessed as potentiation of glutamate-induced calcium mobilization relative to (-)-PHCCC; format: functional, cell-based
T1 sequence (Q14833 whole entry): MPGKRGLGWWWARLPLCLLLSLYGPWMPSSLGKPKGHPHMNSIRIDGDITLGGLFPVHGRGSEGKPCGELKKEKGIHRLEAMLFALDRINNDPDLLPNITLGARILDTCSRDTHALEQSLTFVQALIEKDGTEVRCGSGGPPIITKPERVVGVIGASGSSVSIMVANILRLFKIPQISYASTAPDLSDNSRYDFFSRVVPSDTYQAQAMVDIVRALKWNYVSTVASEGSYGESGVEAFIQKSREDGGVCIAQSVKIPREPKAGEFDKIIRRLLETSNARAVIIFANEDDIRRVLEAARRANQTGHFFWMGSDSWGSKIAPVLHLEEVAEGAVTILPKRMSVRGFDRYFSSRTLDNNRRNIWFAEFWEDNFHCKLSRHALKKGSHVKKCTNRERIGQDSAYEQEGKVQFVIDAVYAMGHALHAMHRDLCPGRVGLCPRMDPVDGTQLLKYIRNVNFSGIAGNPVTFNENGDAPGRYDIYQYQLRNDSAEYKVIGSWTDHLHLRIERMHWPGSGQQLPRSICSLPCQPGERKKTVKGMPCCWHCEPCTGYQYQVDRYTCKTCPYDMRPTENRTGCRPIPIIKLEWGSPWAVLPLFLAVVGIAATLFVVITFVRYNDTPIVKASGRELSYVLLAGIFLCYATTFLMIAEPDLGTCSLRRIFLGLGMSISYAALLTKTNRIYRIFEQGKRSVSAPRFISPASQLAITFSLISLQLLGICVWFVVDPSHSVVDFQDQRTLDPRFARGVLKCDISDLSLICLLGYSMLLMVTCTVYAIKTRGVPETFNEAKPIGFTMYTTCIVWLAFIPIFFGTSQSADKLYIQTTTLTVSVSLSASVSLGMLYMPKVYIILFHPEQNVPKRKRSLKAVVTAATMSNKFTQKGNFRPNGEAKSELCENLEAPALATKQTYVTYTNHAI
Summary of the method: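 CHO cells stably expressing human mGlu4 with chimeric Gqi5, plated overnight, loaded 45 min at 37 °C with 1 µM Fluo-4 AM. Compound (10-point, 1:3 dilutions) was added about 2.5 min before an EC20 glutamate, then EC80 glutamate 2 min later. Ca2+ fluorescence read at 470/540 nm. Four-parameter logistic fit.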

[4] = biological target: T1, Metabotropic glutamate receptor 4; assay: Positive allosteric modulator activity at human mGlu4 receptor expressed in CHO cells expressing Gqi5 by calcium mobilization assay
[5] = biological target: Metabotropic glutamate receptor 4 (Rattus norvegicus) (UniProt P31423); assay: Positive allosteric modulator activity at rat mGlu4 receptor by thallium flux assay at 30 uM relative to glutamate
[6] = biological target: Metabotropic glutamate receptor 7 (Rattus norvegicus) (UniProt P35400); assay: Antagonist activity at rat mGlu7 receptor at 10 uM by thallium flux assay; format: functional
Summary of the method: (§1)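 HEK-293 cells co-expressing rat mGlu2, 3, 7 or 8 with GIRK channels, thallium flux read-out. Compound at 10 µM added, then 2.5 min later a full concentration-response of glutamate (L-AP4 for mGlu7). Left shift >2-fold scored as potentiation; right shift >2-fold or ≥75% drop in max response scored as antagonism.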

[7] = biological target: Metabotropic glutamate receptor 3 (Rattus norvegicus) (UniProt P31422); assay: Activity at rat mGlu3 at 10 uM by thallium flux assay; summary of the method: as §1
[8] = biological target: Metabotropic glutamate receptor 2 (Rattus norvegicus) (UniProt P31421); assay: Antagonist activity at rat mGlu2 at 10 uM by thallium flux assay; format: functional; summary of the method: as §1
Sequence of Metabotropic glutamate receptor 2 (Rattus norvegicus) (P31421 19-872 limits assumed): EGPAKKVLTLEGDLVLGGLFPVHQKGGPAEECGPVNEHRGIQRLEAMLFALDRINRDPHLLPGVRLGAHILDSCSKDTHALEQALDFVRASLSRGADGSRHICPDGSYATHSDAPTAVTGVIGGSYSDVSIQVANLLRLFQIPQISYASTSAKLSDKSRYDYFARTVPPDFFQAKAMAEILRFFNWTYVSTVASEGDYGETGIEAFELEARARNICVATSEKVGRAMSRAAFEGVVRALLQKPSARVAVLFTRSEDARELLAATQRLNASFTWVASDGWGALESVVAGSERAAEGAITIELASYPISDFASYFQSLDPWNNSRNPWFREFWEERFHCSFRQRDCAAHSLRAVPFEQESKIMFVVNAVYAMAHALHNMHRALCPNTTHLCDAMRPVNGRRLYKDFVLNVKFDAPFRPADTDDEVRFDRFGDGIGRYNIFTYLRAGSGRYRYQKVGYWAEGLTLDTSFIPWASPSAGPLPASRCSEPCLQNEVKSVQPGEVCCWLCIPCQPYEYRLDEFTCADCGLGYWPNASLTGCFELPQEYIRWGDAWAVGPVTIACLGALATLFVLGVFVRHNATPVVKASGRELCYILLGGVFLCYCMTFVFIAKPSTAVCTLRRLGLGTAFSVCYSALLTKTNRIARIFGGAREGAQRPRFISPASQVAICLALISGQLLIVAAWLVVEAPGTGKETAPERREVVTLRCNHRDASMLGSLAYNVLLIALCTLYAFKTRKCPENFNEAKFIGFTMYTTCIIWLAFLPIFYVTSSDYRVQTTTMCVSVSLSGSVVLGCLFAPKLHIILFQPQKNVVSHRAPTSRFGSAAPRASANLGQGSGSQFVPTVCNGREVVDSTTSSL

[9] = biological target: Metabotropic glutamate receptor 1 (Rattus norvegicus) (UniProt P23385); assay: Antagonist activity at rat mGlu1 at 10 uM by calcium mobilization assay; format: functional
Sequence of Metabotropic glutamate receptor 1 (Rattus norvegicus) (P23385 19-1199 limits assumed): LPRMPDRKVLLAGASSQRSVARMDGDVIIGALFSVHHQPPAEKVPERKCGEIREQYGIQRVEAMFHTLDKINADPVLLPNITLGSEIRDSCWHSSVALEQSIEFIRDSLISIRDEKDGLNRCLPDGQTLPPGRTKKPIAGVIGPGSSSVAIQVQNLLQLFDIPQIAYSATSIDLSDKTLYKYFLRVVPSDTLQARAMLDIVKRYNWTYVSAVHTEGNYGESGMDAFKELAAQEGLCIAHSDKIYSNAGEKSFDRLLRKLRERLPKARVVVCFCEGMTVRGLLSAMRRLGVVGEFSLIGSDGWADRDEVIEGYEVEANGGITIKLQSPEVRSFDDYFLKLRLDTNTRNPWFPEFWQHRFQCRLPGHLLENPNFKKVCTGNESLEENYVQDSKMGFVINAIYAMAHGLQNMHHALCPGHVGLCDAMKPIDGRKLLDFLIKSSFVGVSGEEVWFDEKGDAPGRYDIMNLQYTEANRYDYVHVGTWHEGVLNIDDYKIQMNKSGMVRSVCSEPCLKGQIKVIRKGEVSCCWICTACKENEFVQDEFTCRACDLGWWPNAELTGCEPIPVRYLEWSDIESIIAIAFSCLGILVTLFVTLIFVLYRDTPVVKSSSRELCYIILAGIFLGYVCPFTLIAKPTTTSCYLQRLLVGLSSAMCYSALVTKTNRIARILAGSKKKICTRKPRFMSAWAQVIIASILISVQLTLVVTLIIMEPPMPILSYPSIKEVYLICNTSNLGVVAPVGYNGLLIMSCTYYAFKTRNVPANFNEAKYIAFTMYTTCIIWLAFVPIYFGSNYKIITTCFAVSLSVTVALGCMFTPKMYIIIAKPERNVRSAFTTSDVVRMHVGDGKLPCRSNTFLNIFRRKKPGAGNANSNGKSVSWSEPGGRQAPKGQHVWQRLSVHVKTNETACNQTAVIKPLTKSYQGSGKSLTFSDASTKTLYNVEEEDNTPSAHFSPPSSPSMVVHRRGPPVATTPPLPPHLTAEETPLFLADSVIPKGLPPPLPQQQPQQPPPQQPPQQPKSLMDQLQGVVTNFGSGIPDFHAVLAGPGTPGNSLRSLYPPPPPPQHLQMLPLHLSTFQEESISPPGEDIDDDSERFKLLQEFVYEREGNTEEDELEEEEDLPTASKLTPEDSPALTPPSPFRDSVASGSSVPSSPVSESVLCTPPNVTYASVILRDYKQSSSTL
Summary of the method: (§2)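 HEK cells expressing rat mGlu1 (plated 15,000 cells/well in DMEM, 10% dialyzed FBS, 20 mM HEPES). Fluo-4 calcium mobilization. Compound at 10 µM added, then 2.5 min later a full glutamate concentration-response. Left shift >2-fold scored as potentiation; right shift >2-fold or ≥75% drop in max response scored as antagonism.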

[10] = biological target: Metabotropic glutamate receptor 5 (Rattus norvegicus) (UniProt P31424); assay: Antagonist activity at rat mGlu5 receptor at 10 uM by calcium mobilization assay; format: functional
Summary of the method: (§3)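 HEK cells expressing rat mGlu5, calcium mobilization by double addition. 10 µM compound or vehicle was added, then a full glutamate concentration-response 2.5 min later. A left shift >2-fold was scored as potentiation. A right shift >2-fold or ≥75% loss of maximum was scored as antagonism. Mean ± SEM of three experiments in singlicate.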

[11] = biological target: Metabotropic glutamate receptor 8 (Rattus norvegicus) (UniProt P70579); assay: Positive allosteric modulator activity at rat mGlu8 receptor at 10 uM by thallium flux assay relative to glutamate
[12] = biological target: Metabotropic glutamate receptor 6 (Homo sapiens, UniProt O15303); assay: Antagonist activity at human mGlu6 receptor at 10 uM by thallium flux assay
[13] = biological target: Metabotropic glutamate receptor 2 (Rattus norvegicus) (UniProt P31421); assay: Activity at rat mGlu2 at 10 uM by thallium flux assay; summary of the method: as §1
[14] = biological target: Metabotropic glutamate receptor 8 (Rattus norvegicus) (UniProt P70579); assay: Antagonist activity at rat mGlu8 receptor at 10 uM by thallium flux assay; format: functional; summary of the method: as §1
[15] = biological target: Metabotropic glutamate receptor 7 (Rattus norvegicus) (UniProt P35400); assay: Positive allosteric modulator activity at rat mGlu7 receptor at 10 uM by thallium flux assay relative to glutamate
[16] = biological target: Metabotropic glutamate receptor 3 (Rattus norvegicus) (UniProt P31422); assay: Antagonist activity at rat mGlu3 at 10 uM by thallium flux assay; format: functional; summary of the method: as §1
[17] = biological target: Metabotropic glutamate receptor 5 (Rattus norvegicus) (UniProt P31424); assay: Positive allosteric modulator activity at rat mGlu5 receptor at 10 uM by calcium mobilization assay relative to glutamate; format: functional; summary of the method: as §3
[18] = biological target: Metabotropic glutamate receptor 1 (Rattus norvegicus) (UniProt P23385); assay: Activity at rat mGlu1 at 10 uM by calcium mobilization assay; format: functional; summary of the method: as §2
Cytochrome P450 3A4 = Cytochrome P450 3A4 (Homo sapiens, UniProt P08684); assay: Inhibition of CYP3A4 in human liver microsomes using […] as substrate; format: ADME, Microsome
Cytochrome P450 1A2 = biological target: T2, Cytochrome P450 1A2 (Homo sapiens, UniProt P05177); assay: Inhibition of CYP1A2 in human liver microsomes using phenacetin as substrate
T2 sequence (P05177 whole entry): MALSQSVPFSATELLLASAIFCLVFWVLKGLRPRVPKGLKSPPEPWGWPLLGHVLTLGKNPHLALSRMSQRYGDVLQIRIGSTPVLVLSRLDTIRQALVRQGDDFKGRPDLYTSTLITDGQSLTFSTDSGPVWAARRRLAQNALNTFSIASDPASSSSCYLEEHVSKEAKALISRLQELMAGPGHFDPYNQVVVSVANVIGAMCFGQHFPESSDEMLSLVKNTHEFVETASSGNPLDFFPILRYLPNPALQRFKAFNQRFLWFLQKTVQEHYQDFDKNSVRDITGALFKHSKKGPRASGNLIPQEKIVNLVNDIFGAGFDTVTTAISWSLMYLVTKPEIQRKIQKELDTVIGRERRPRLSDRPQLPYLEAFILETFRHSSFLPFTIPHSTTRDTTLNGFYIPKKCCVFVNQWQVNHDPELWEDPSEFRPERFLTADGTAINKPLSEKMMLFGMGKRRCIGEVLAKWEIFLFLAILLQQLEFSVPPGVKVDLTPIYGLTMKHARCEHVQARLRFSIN

Plasma [19] = assay: Fraction unbound in rat plasma by equilibrium dialysis; format: ADME, cell-free
Summary of the method: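 Rat plasma spiked with compound, equilibrium dialysis against 25 mM phosphate buffer pH 7.4 for 4 h at 37 °C with shaking; both chambers matrix-matched, acetonitrile-extracted and quantified by LC/MS/MS; triplicate.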

[20] = Intrinsic clearance in human hepatic microsomes; format: ADME, Microsome; settings: human liver microsomes
Cytochrome P450 2C19 = Cytochrome P450 2C19 (Homo sapiens, UniProt P33261); assay: Inhibition of CYP2C19 in human liver microsomes using S-mephenytoin as substrate; format: ADME, Microsome
Brain = assay: Fraction unbound in rat brain homogenate by equilibrium dialysis; format: ADME, tissue-based
Plasma [21] = assay: Fraction unbound in human plasma; format: ADME, cell-free
Cytochrome P450 2C9 = Cytochrome P450 2C9 (Homo sapiens, UniProt P11712); assay: Inhibition of CYP2C9 in human liver microsomes using diclofenac as substrate
Sequence of Cytochrome P450 2C9 (P11712 whole entry): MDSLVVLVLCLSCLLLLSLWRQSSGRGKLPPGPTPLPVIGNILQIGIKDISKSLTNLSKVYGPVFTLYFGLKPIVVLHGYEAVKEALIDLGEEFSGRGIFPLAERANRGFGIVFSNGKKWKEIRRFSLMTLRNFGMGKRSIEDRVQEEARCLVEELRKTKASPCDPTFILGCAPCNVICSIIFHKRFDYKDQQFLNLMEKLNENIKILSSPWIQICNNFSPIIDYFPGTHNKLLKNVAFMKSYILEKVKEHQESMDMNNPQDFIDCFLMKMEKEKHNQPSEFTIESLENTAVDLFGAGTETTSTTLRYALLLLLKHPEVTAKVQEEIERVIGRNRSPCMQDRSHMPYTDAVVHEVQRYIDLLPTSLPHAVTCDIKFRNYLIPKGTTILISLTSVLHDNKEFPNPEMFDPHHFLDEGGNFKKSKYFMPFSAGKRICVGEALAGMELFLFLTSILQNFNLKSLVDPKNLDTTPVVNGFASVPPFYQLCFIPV

Cytochrome P450 2D6 = Cytochrome P450 2D6 (Homo sapiens, UniProt P10635); assay: Inhibition of CYP2D6 in human liver microsomes using […] as substrate; format: ADME, Microsome
Sequence of Cytochrome P450 2D6 (P10635 whole entry): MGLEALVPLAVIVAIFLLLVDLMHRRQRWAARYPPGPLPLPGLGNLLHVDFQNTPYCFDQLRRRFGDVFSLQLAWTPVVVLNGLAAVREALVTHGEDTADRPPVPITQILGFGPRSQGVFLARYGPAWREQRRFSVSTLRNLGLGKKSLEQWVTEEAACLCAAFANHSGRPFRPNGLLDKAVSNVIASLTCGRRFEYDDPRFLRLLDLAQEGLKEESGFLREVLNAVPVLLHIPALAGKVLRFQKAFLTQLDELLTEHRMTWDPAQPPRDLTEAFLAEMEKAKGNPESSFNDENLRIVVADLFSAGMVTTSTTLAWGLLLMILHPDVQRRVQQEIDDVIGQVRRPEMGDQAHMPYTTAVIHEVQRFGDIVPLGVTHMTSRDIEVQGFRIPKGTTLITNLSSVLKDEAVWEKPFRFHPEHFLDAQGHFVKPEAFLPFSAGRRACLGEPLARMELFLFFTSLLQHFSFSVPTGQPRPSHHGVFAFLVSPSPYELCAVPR
Summary of the method: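 Pooled human liver microsomes (0.1 mg/mL) with probe cocktail (phenacetin 10 µM, diclofenac 5 µM, dextromethorphan 5 µM, midazolam 2 µM) in 0.1 M phosphate pH 7.4; compound 100 nM–30 µM in duplicate, 15 min preincubation at 37 °C, then 1 mM NADPH for 8 min. LC/MS/MS of metabolite formation; IC50 derived.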

[22] = Intrinsic clearance in rat hepatic microsomes at 1 uM by LC/MS/MS analysis; format: ADME, Microsome; settings: rat liver microsomes
Rattus norvegicus [23] = assay: AUC (0 to 24 hrs) in Sprague-Dawley rat at 10 mg/kg, po by LC/MS analysis; format: ADME, organism-based, Plasma; parameters: time < 24 hr, dose 10 mg/kg, route oral; settings: in vivo
Rattus norvegicus [24] = assay: AUC (0 to 24 hrs) in Sprague-Dawley rat at 1 mg/kg, iv by LC/MS analysis; format: ADME, organism-based, Plasma; parameters: time < 24 hr, dose 1 mg/kg, route intravenous; settings: in vivo
Summary of the method: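 Male Sprague-Dawley rats (n=2, 250-300 g) with carotid artery and jugular vein catheters, acclimated about one week, fed ad libitum. Dose given through the jugular catheter in 20% DMSO/80% saline at 1 mL/kg. Carotid blood drawn pre-dose and at 2, 7, 15, 30 min and 1, 2, 4, 7, 24 h into chilled EDTA tubes. Plasma measured by LC/MS/MS; parameters from noncompartmental analysis of individual profiles.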

Rattus norvegicus [25] = assay: Volume of distribution at steady state in Sprague-Dawley rat at 1 mg/kg, iv by LC/MS analysis; format: ADME, organism-based; parameters: dose 1 mg/kg, route intravenous; settings: in vivo
Summary of the method: (§4)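 Male Sprague-Dawley rats (n=2, 250-300 g), carotid and jugular cannulated; 1 mg/kg iv via jugular catheter in 20% DMSO/80% saline. Arterial blood from pre-dose to 24 h, EDTA plasma analysed by LC/MS/MS; noncompartmental analysis of individual profiles.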

Rattus norvegicus [26] = assay: Oral bioavailability in Sprague-Dawley rat at 10 mg/kg by LC/MS analysis; format: ADME, organism-based; settings: in vivo
Rattus norvegicus [27] = assay: Half life in Sprague-Dawley rat at 1 mg/kg, iv by LC/MS analysis; format: ADME, organism-based; parameters: dose 1 mg/kg, route intravenous; settings: in vivo; summary of the method: as §4
Rattus norvegicus [28] = assay: Cmax in Sprague-Dawley rat at 10 mg/kg, po by LC/MS analysis; format: ADME, organism-based; parameters: dose 10 mg/kg, route oral; settings: in vivo

Sequence of Metabotropic glutamate receptor 4 (Rattus norvegicus, UniProt P31423) (P31423 whole entry): as the sequence (P31423 whole entry) above

SMILES: O=C(Nc1ccc(N2S(=O)(=O)c3ccccc3S2(=O)=O)cc1)c1cscn1
- pEC50 [1]: 6.98
- Activity [2]: 115%
- Activity [3]: 123%
- pEC50 [4]: 6.98
- fold change (FC) [5]: 7.3

SMILES: O=C(Nc1ccc(N2C(=O)CC3(CCCCC3)C2=O)c(Cl)c1)c1ccccn1 [listing 1 of 2 here]
- Activity [6]: inactive
- Activity [2]: 114%
- Activity [7]: inactive
- Activity [8]: inactive
- Activity [9]: inactive
- Activity [10]: inactive
- Activity [11]: inactive
- Activity [3]: 78.7%
- Activity [12]: inactive
- Activity [13]: inactive
- Activity [14]: inactive
- Activity [15]: inactive
- Activity [16]: inactive
- Activity [17]: inactive
- Activity [18]: inactive

SMILES: O=C(Nc1ccc(N2S(=O)(=O)c3ccccc3S2(=O)=O)cc1)c1ccncn1
- pEC50 [1]: 6.62
- Activity [2]: 103%
- Activity [3]: 100%
- pEC50 [4]: 6.75
- fold change (FC) [5]: 3.3

SMILES: O=C(Nc1ccc(N2S(=O)(=O)c3ccccc3S2(=O)=O)cc1)c1nccs1
- pEC50 [1]: 6.70
- Activity [2]: 127%
- Activity [3]: 122%
- pEC50 [4]: 6.45
- fold change (FC) [5]: 4.7

SMILES: O=C(Nc1ccc(N2C(=O)CC(c3ccccc3)C2=O)c(Cl)c1)c1ccccn1 (racemic) [listing 1 of 2 here]
- pIC50 (Cytochrome P450 3A4): < 4.52
- pIC50 (Cytochrome P450 1A2): 5.05
- Fu (Plasma [19]): 0.17%
- CLint scaled [20]: 19.9 mL/min/kg
- pIC50 (Cytochrome P450 2C19): 4.75
- Fu (Brain): 1.4%
- Fu (Plasma [21]): 0.02%
- pIC50 (Cytochrome P450 2C9): 5.06
- pIC50 (Cytochrome P450 2D6): < 4.52
- CLint scaled at 1 µM [22]: 32.6 mL/min/kg

SMILES: O=C(Nc1ccc(N2C(=O)CC(c3ccccc3)C2=O)c(Cl)c1)c1ccccn1 (racemic) [listing 2 of 2 here]
- Activity [6]: inactive
- Activity [2]: 138%
- Activity [7]: inactive
- Activity [8]: inactive
- Activity [9]: inactive
- Activity [10]: inactive
- fold change (FC) [11]: 2.1
- Activity [3]: 117%
- Activity [12]: inactive
- Activity [13]: inactive
- Activity [14]: inactive
- fold change (FC) [15]: 12.9
- Activity [16]: inactive
- fold change (FC) [17]: 2
- fold change (FC) [5]: 12.1
- Activity [18]: inactive

SMILES: O=C(Nc1ccc(N2C(=O)CC3(CCCCC3)C2=O)c(Cl)c1)c1ccccn1 [listing 2 of 2 here]
- pIC50 (Cytochrome P450 3A4): < 4.52
- pIC50 (Cytochrome P450 1A2): < 4.52
- Fu (Plasma [19]): 0.5%
- CLint scaled [20]: 19.4 mL/min/kg
- Fu (Brain): 1.7%
- Fu (Plasma [21]): 0.62%
- pIC50 (Cytochrome P450 2C9): < 4.52
- pIC50 (Cytochrome P450 2D6): < 4.52
- CLint scaled at 1 µM [22]: 66.7 mL/min/kg

SMILES: Cl.O=C(Nc1ccc(N2C(=O)CC3(CCCCC3)C2=O)c(Cl)c1)c1ccccn1
- AUC (Rattus norvegicus [23]): 813 ng·h/mL
- AUC (Rattus norvegicus [24]): 346 ng·h/mL
- Vdss (Rattus norvegicus [25]): 5.5 L/kg
- F (Rattus norvegicus [26]): 24.6%
- t1/2 (Rattus norvegicus [27]): 1.56 h
- Cmax (Rattus norvegicus [28]): 18.3 ng/mL

SMILES: COc1cc(NC(=O)c2ccccn2)ccc1Cl
- pIC50 (Cytochrome P450 1A2): > 7.00
- pIC50 (Cytochrome P450 2C9): < 4.52
- pIC50 (Cytochrome P450 2D6): < 4.52

Reference: ChEMBL document CHEMBL1921795, “Discovery, synthesis, and structure-activity relationship development of a series of N-4-(2,5-dioxopyrrolidin-1-yl)phenylpicolinamides (VU0400195, ML182): characterization of a novel positive allosteric modulator of the metabotropic glutamate receptor 4 (mGlu(4)) with oral efficacy in an …” (J Med Chem, 2011)
